Assay results as given in ChEMBL document CHEMBL2169845 (J Med Chem, 2012).
Calls of active or inactive are those of the source.

Legend:
NCI-H146 [1] = experiment: Induction of apoptosis in human NCI-H146 cells assessed as caspase 3 activation at 10 nM after 24 hrs by Western blot analysis; type: functional, cell-based
Procedure, shortened: (§1)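 H146 cells treated for 24 hr, then lysed on ice for 20 min in RIPA buffer with PMSF and protease inhibitors. Cleared lysates normalized by protein assay and run on 4–20% SDS-PAGE, then blotted to PVDF. Probed with rabbit antibodies to PARP and caspase-3 (cleaved forms detected), GAPDH as loading control, with HRP chemiluminescence detection.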

[2] = Inhibition of c-terminally truncated N-terminal 8xHis-tagged human Bcl-xL deletion mutant expressed in Escherichia coli BL21 (DE3) after 2 hrs by fluorescence polarization assay
NCI-H146 [3] = experiment: Induction of apoptosis in human NCI-H146 cells xenografted in SCID mouse assessed as caspase 3 cleavage at 25 mg/kg, iv after 3 to 24 hrs by Western blot analysis; type: functional, organism-based; set-up: dose 25 mg/kg
Procedure, shortened: (§2)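 SCID mice bearing H146 xenografts (100–200 mm3) received one i.v. dose, with a vehicle control group. Tumors harvested at 3, 6 and 24 h. PARP cleavage and caspase-3 cleavage assessed by Western blot.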

NCI-H146 [4] = experiment: Induction of apoptosis in human NCI-H146 cells assessed as cell viability after 24 hrs by trypan blue exclusion assay; type: functional, cell-based
Procedure, shortened: (§3)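 H146 cells exposed to a range of compound concentrations for 24 hr, then harvested and stained with trypan blue. Cells staining blue or looking morphologically unhealthy were scored as dead. At least 100 cells counted per sample.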

Mus musculus [5] = experiment: Toxicity in SCID mouse assessed as body weight loss at 25 mg/kg, iv administered 5 days per week for 2 weeks relative to vehicle-treated control; type: organism-based; set-up: dose 25 mg/kg, route intravenous; conditions: in vivo
Procedure, shortened: (§4)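 Tolerability tested in SCID mice given daily i.v. doses, 5 days a week for 2 weeks. Body weight loss tracked against a 10% threshold.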

NCI-H1417 = experiment: Cytotoxicity against human H1417 cells assessed as growth inhibition after 4 days by WST-8 assay; type: functional, cell-based; conditions: NCI-H1417, 96 h
Mus musculus [6] = experiment: Toxicity in SCID mouse assessed as body weight loss at 50 mg/kg, iv administered 5 days per week for 2 weeks relative to vehicle-treated control; type: organism-based; set-up: dose 50 mg/kg, route intravenous; conditions: in vivo; procedure, shortened: as §4
[7] = Toxicity in iv dosed SCID mouse administered 5 days per week for 2 weeks; type: organism-based; conditions: in vivo
[8] = target: T1, Apoptosis regulator Bcl-2 (Homo sapiens, UniProt P10415)
T1 sequence (P10415 whole entry): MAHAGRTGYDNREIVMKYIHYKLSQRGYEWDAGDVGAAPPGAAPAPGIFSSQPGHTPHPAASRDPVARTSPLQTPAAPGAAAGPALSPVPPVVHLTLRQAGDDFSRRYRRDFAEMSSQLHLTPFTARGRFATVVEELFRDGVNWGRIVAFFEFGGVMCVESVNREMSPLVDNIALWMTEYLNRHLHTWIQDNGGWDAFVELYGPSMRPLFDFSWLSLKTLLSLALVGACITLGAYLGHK

NCI-H146 [9] = experiment: Antitumor activity against human NCI-H146 cells xenografted in SCID mouse assessed as tumor free incidence at 25 mg/kg, iv measured on day 47 post tumor implantation; type: functional, organism-based; set-up: dose 25 mg/kg
Procedure, shortened: (§5)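 SCID mice bearing H146 xenografts randomized at 40–110 mm3 tumor volume (mean 70 mm3), 8 per group. Dosed intravenously, daily, 5 days a week for 2 weeks, with a vehicle control group. Tumor size and body weight measured 3 times weekly during dosing and twice weekly afterwards. Tumor volumes reported as mean ± SEM.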

[10] = Antitumor activity against human NCI-H146 cells xenografted in SCID mouse assessed as tumor free incidence at 25 mg/kg, iv measured on day 58 post tumor implantation; type: functional; procedure, shortened: as §5
NCI-H146 [11] = experiment: Induction of apoptosis in human NCI-H146 cells assessed as cell viability at 10 nM after 24 hrs by trypan blue exclusion assay; type: functional; conditions: NCI-H146, 24 h, read-out: Activity
Procedure, shortened: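 H146 small-cell lung cancer cells exposed to serial compound concentrations for 24 hr, then collected and stained with trypan blue. Blue-stained or morphologically unhealthy cells were scored as dead, with at least 100 cells counted per sample.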

[12] = Cytotoxicity against human NCI-H146 cells assessed as growth inhibition after 4 days by WST-8 assay; type: functional, cell-based; conditions: NCI-H146, 96 h
[13] = target: T1, Apoptosis regulator Bcl-2; experiment: Inhibition of N-terminal 6xHis-tagged human Bcl-2 expressed in Escherichia coli BL21 (DE3) after 2 hrs by fluorescence polarization assay
NCI-H146 [14] = experiment: Antitumor activity against human NCI-H146 cells xenografted in SCID mouse assessed as tumor regression at 25 mg/kg, iv administered 5 days per week for 2 weeks; type: functional, organism-based; set-up: dose 25 mg/kg; procedure, shortened: as §5
NCI-H146 [15] = experiment: Induction of apoptosis in human NCI-H146 cells assessed as PARP cleavage at 10 nM after 24 hrs by Western blot analysis; type: functional, cell-based; procedure, shortened: as §1
NCI-H146 [16] = experiment: Induction of apoptosis in human NCI-H146 cells xenografted in SCID mouse assessed as PARP cleavage at 25 mg/kg, iv after 3 to 6 hrs by Western blot analysis; type: functional, organism-based; set-up: dose 25 mg/kg; procedure, shortened: as §2
NCI-H146 [17] = experiment: Induction of apoptosis in human NCI-H146 cells assessed as cell viability at 30 to 100 nM after 24 hrs by trypan blue exclusion assay; type: functional; procedure, shortened: as §3
NCI-H146 [18] = experiment: Induction of apoptosis in human NCI-H146 cells assessed as PARP cleavage at 30 nM after 24 hrs by Western blot analysis; type: functional, cell-based; procedure, shortened: as §1
NCI-H146 [19] = experiment: Induction of apoptosis in human NCI-H146 cells assessed as caspase 3 activation at 30 nM after 24 hrs by Western blot analysis; type: functional, cell-based; procedure, shortened: as §1

Row | SMILES | IC50 [2] [nM] | Ki [8] [nM] | IC50 [13] [nM] | other results
1 | CCn1c(C)c(C(=O)O)c(-c2cccc(N3CCN(c4ccc(NS(=O)(=O)c5ccc(N[C@H](CCN6CCC(O)CC6)CSc6ccccc6)c(S(=O)(=O)C(F)(F)F)c5)cc4)CC3)c2)c1-c1ccc(Cl)cc1 | 6 | 1.2 | 5.4 | Activity (NCI-H146 [1]): Active; Activity (NCI-H146 [3]): Active; Activity (NCI-H146 [4]): Dose-dependent effect; Activity (Mus musculus [5]): < 10%; IC50 (NCI-H1417): 21 nM; Activity (Mus musculus [6]): > 10%; MTD at 2 weeks [7]: 25 mg/kg; Activity (NCI-H146 [9]): Active; Activity [10]: 71%; viability at 0.01 µM (NCI-H146 [11]): > 50%; IC50 [12]: 22 nM; Activity (NCI-H146 [14]): Active; Activity (NCI-H146 [15]): Active; Activity (NCI-H146 [16]): Active
2 | Cc1c(C(=O)O)c(-c2cccc(N3CCN(c4ccc(NS(=O)(=O)c5ccc(N[C@H](CCN6CCOCC6)CSc6ccccc6)c(S(=O)(=O)C(F)(F)F)c5)cc4)CC3)c2)c(-c2ccc(Cl)cc2)n1C | 10.8 | 14.1 | 55.2 | –
3 | Cc1c(C(=O)O)c(-c2cccc(N3CCN(c4ccc(NS(=O)(=O)c5ccc(N[C@H](CCN6CCC(C)(O)CC6)CSc6ccccc6)c(S(=O)(=O)C(F)(F)F)c5)cc4)CC3)c2)c(-c2ccc(Cl)cc2)n1C | 21.8 | 4.6 | 18.6 | IC50 (NCI-H1417): 179 nM; IC50 [12]: 171 nM
4 | Cc1c(C(=O)NCCCN2CCN(C)CC2)c(-c2cccc(N3CCN(c4ccc(NS(=O)(=O)c5cccc(S(=O)(=O)C6CC6)c5)cc4)CC3)c2)c(-c2ccc(Cl)cc2)n1C | 1040 | – | – | –
5 | Cc1c(C(=O)NCCCN2CCN(C)CC2)c(-c2cccc(N3CCN(c4ccc(NS(=O)(=O)c5cccc(S(C)(=O)=O)c5)cc4)CC3)c2)c(-c2ccc(Cl)cc2)n1C | 1920 | – | – | –
6 | COc1cccc(S(=O)(=O)Nc2ccc(N3CCN(c4cccc(-c5c(C(=O)NCCCN6CCN(C)CC6)c(C)n(C)c5-c5ccc(Cl)cc5)c4)CC3)cc2)c1 | 2160 | – | – | –
7 | Cc1c(C(=O)NCCCN2CCN(C)CC2)c(-c2cccc(N3CCN(c4ccc(NS(=O)(=O)c5cccc(C(C)(C)C)c5)cc4)CC3)c2)c(-c2ccc(Cl)cc2)n1C | 744 | – | – | –
8 | Cc1c(C(=O)O)c(-c2cccc(N3CCN(c4ccc(NS(=O)(=O)c5ccc(N[C@H](CCN(C)C)CSc6ccccc6)c([N+](=O)[O-])c5)cc4)CC3)c2)c(-c2ccc(Cl)cc2)n1C | – | < 1 | – | –
9 | Cc1c(C(=O)NCCCN2CCN(C)CC2)c(-c2cccc(N3CCN(c4ccc(NS(=O)(=O)c5cccc(OC(F)(F)F)c5)cc4)CC3)c2)c(-c2ccc(Cl)cc2)n1C | 1650 | – | – | –
10 | CCCCn1c(C)c(C(=O)O)c(-c2cccc(N3CCN(c4ccc(NS(=O)(=O)c5ccc(N[C@H](CCN6CCC(O)CC6)CSc6ccccc6)c(S(=O)(=O)C(F)(F)F)c5)cc4)CC3)c2)c1-c1ccc(Cl)cc1 | 6.3 | 20 | 78.2 | IC50 (NCI-H1417): 97 nM; IC50 [12]: 128 nM
11 | CCOc1cccc(S(=O)(=O)Nc2ccc(N3CCN(c4cccc(-c5c(C(=O)NCCCN6CCN(C)CC6)c(C)n(C)c5-c5ccc(Cl)cc5)c4)CC3)cc2)c1 | 3650 | – | – | –
12 | CN(C)CC[C@H](CSc1ccccc1)Nc1ccc(S(=O)(=O)NC(=O)c2ccc(N3CCN(Cc4ccccc4-c4ccc(Cl)cc4)CC3)cc2)cc1[N+](=O)[O-] [ABT 737] | – | – | – | Activity (NCI-H146 [4]): Dose-dependent effect; Activity (NCI-H146 [17]): >50%
13 | Cc1cccc(S(=O)(=O)Nc2ccc(N3CCN(c4cccc(-c5c(C(=O)NCCCN6CCN(C)CC6)c(C)n(C)c5-c5ccc(Cl)cc5)c4)CC3)cc2)c1 | 1990 | – | – | –
14 | Cc1c(C(=O)NCCCN2CCN(C)CC2)c(-c2cccc(N3CCN(c4ccc(NS(=O)(=O)c5cccc(F)c5)cc4)CC3)c2)c(-c2ccc(Cl)cc2)n1C | 1310 | – | – | –
15 | Cc1c(C(=O)O)c(-c2cccc(N3CCN(c4ccc(NS(=O)(=O)c5ccc(N[C@H](CCN6CCC6)CSc6ccccc6)c(S(=O)(=O)C(F)(F)F)c5)cc4)CC3)c2)c(-c2ccc(Cl)cc2)n1C | 16.5 | 1.7 | 7.5 | IC50 (NCI-H1417): 126 nM; IC50 [12]: 86 nM
16 | Cc1c(C(=O)NCCCN2CCN(C)CC2)c(-c2cccc(N3CCN(c4ccc(NS(=O)(=O)c5cccc(Cl)c5)cc4)CC3)c2)c(-c2ccc(Cl)cc2)n1C | 1060 | – | – | –
17 | Cc1c(C(=O)NCCCN2CCN(C)CC2)c(-c2cccc(N3CCN(c4ccc(NS(=O)(=O)c5cccc(Br)c5)cc4)CC3)c2)c(-c2ccc(Cl)cc2)n1C | 499 | – | – | –
18 | CCCn1c(C)c(C(=O)O)c(-c2cccc(N3CCN(c4ccc(NS(=O)(=O)c5ccc(N[C@H](CCN6CCC(O)CC6)CSc6ccccc6)c(S(=O)(=O)C(F)(F)F)c5)cc4)CC3)c2)c1-c1ccc(Cl)cc1 | 8.2 | 7.5 | 30.1 | IC50 (NCI-H1417): 105 nM; IC50 [12]: 128 nM
19 | CCS(=O)(=O)c1cccc(S(=O)(=O)Nc2ccc(N3CCN(c4cccc(-c5c(C(=O)NCCCN6CCN(C)CC6)c(C)n(C)c5-c5ccc(Cl)cc5)c4)CC3)cc2)c1 | 954 | – | – | –
20 | Cc1c(C(=O)NCCCN2CCN(C)CC2)c(-c2cccc(N3CCN(c4ccc(NS(=O)(=O)c5cccc([N+](=O)[O-])c5)cc4)CC3)c2)c(-c2ccc(Cl)cc2)n1C | 131 | – | – | –
21 | Cc1c(C(=O)O)c(-c2cccc(N3CCN(c4ccc(NS(=O)(=O)c5ccc(N[C@H](CCN(C)C)CSc6ccccc6)c(S(=O)(=O)C(F)(F)F)c5)cc4)CC3)c2)c(-c2ccc(Cl)cc2)n1C | 5.1 | 2.1 | 9.2 | –
22 | Cc1c(C(=O)O)c(-c2cccc(N3CCN(c4ccc(NS(=O)(=O)c5ccc(N[C@H](CCN6CC(O)C6)CSc6ccccc6)c(S(=O)(=O)C(F)(F)F)c5)cc4)CC3)c2)c(-c2ccc(Cl)cc2)n1C | 10.5 | 1.7 | 7.7 | IC50 (NCI-H1417): 299 nM; IC50 [12]: 241 nM
23 | Cc1c(C(=O)NCCCN2CCN(C)CC2)c(-c2cccc(N3CCN(c4ccc(NS(=O)(=O)c5cccc(OC(C)C)c5)cc4)CC3)c2)c(-c2ccc(Cl)cc2)n1C | 1050 | – | – | –
24 | CC1(C)CCC(c2ccc(Cl)cc2)=C(CN2CCN(c3ccc(C(=O)NS(=O)(=O)c4ccc(N[C@H](CCN5CCOCC5)CSc5ccccc5)c(S(=O)(=O)C(F)(F)F)c4)cc3)CC2)C1 [NAVITOCLAX] | – | – | – | Activity (NCI-H146 [4]): Dose-dependent effect; Activity (NCI-H146 [18]): Active; Activity (NCI-H146 [17]): >50%; Activity (NCI-H146 [19]): Active
25 | CCc1cccc(S(=O)(=O)Nc2ccc(N3CCN(c4cccc(-c5c(C(=O)NCCCN6CCN(C)CC6)c(C)n(C)c5-c5ccc(Cl)cc5)c4)CC3)cc2)c1 | 1950 | – | – | –
26 | Cc1c(C(=O)NCCCN2CCN(C)CC2)c(-c2cccc(N3CCN(c4ccc(NS(=O)(=O)c5ccccc5)cc4)CC3)c2)c(-c2ccc(Cl)cc2)n1C | 3730 | – | – | –
27 | Cc1c(C(=O)O)c(-c2cccc(N3CCN(c4ccc(NS(=O)(=O)c5ccc(N[C@H](CCN6CCCCC6)CSc6ccccc6)c(S(=O)(=O)C(F)(F)F)c5)cc4)CC3)c2)c(-c2ccc(Cl)cc2)n1C | 12.1 | 3.8 | 15.6 | IC50 (NCI-H1417): 171 nM; IC50 [12]: 133 nM
28 | Cc1c(C(=O)O)c(-c2cccc(N3CCN(c4ccc(NS(=O)(=O)c5ccc(N[C@H](CCN6CCCC6)CSc6ccccc6)c(S(=O)(=O)C(F)(F)F)c5)cc4)CC3)c2)c(-c2ccc(Cl)cc2)n1C | 10.7 | 1.8 | 8.3 | IC50 (NCI-H1417): 106 nM; IC50 [12]: 87 nM
